Hits are enriched below; roughly 2.6% of the tested compounds scored in any of these assays.
rCAG RNA binder = r(CAG) repeat RNA binding. TO-PRO-1 dye displacement fluorescence. inhibition, % at 3 µM. 370,000 tested, 1.3% active;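 active = inhibition above the plate cutoff, the mean of all test compounds on that plate plus 3 SD, cut at about 35% in these data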;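 also: 0% = DMSO alone and 100% = 100 µM mitoxantrone as full dye displacement; higher means more dye released from RNA so lower well fluorescence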
Scp1 inh = Scp-1 (human) phosphatase inhibition. inhibition, % at 20 µM. 340,000 tested, 0.88% active. AID 493091. Q9GZU7. Recombinant Scp1, phosphopeptide, malachite green phosphate absorbance;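 active = inhibition above about 50% at 20 µM, limit read from the data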;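 also: plate controls were DMSO wells with enzyme for no effect and wells lacking enzyme for full effect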
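System: truncated SCP-1 phosphatase (76-261aa); medium: Tris acetate buffer pH 5.5 with MgCl2 and Tween-20; incubation: 45 min room-temperature reaction, 5 min colour, 30 min stabiliser; compound: single 20 µM dose, 1% DMSO; reagent: Phosphorylated 17-residue peptide substrate; read-out: % inhibition at 20 µM; technique: colorimetric free-phosphate detection, absorbance 630 nm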
NadD inh = inhibitors of Staphylococcus aureus NadD; purified NadD enzyme, colorimetric absorbance read-out; inhibition, % at 20 µM; 360,000 tested, 0.78% active; AID 602399; in the data active = inhibition above about 26%
LMPTP block = blocks human LMPTP phosphatase | P24666 | recombinant LMPTP-A, OMFP fluorogenic substrate, fluorescence intensity | inhibition, % at 20 µM | 360,000 tested, 0.22% active;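 active = compounds that cut the enzyme signal by at least half of the control window in the single-dose screen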;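 also: plate controls were DMSO wells with enzyme plus substrate for no effect and substrate without enzyme for full effect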
Target sequence (P24666 whole entry, looked up): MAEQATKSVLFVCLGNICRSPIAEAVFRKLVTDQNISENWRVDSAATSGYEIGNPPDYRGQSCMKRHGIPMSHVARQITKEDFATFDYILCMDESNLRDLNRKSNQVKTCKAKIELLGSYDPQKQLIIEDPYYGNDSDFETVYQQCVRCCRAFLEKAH
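Material: LMPTP-A; amount: 0.625 nM enzyme; doses: single 20 µM dose; times: reaction 50 min, room temperature, dark; technique: fluorescence intensity of OMFP turnover product; benchmarks: no-enzyme and uninhibited controls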
STEP block = blocks human striatal-enriched tyrosine phosphatase; P54829; AID 588621; inhibition, % at 20 µM; recombinant STEP, OMFP fluorogenic substrate, fluorescence; 360,000 tested, 0.25% active;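 active = inhibition at 20 µM, scaled per plate between control wells, above about 37%, limit read from the data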;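 also: 0% = DMSO with enzyme and substrate and 100% = substrate only without enzyme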
Target sequence (P54829 whole entry, looked up): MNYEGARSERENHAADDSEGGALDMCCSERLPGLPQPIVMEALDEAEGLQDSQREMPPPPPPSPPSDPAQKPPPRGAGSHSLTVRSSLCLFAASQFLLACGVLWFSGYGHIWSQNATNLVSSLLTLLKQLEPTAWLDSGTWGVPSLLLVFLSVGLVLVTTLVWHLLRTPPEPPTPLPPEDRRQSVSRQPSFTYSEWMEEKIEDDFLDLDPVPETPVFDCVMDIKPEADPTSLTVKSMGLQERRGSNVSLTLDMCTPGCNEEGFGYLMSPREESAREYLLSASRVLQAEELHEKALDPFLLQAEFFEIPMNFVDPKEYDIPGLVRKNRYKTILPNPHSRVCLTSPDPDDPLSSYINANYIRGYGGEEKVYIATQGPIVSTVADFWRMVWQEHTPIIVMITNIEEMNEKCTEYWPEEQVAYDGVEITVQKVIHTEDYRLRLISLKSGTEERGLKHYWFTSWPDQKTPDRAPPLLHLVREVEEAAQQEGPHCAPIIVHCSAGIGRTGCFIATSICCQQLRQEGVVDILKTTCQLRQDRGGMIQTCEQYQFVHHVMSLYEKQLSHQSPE
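System: STEP phosphatase, cell-free reaction; Buffer or medium: Bis-Tris pH 6.0 buffer with DTT, detergent; Incubation: 20 min at room temperature, dark; Measured by: fluorescence, 480/540 nm.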
Scp-1 conf = confirmation of human Scp-1 phosphatase inhibitors | inhibition, % at 20 µM | recombinant SCP-1 catalytic domain, phosphate release, malachite green absorbance | 2,500 tested, 61% active | AID 540281 | shares compounds with Scp1 inh;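 also: plate controls were DMSO with enzyme for no effect and buffer wells lacking enzyme for full effect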
MG interference = counter-screen for Scp-1 inhibitors: colorimetric interference; shares compounds with Scp1 inh; Colorimetric interference counterscreen, malachite green absorbance 630 nm; apparent inhibition (interference), % at 20 µM; 2,500 tested, under 10 active; AID 540313;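 also: compounds added after enzyme reaction finished so only phosphate colour detection is probed; plate controls were DMSO wells with completed Scp-1 reaction for no effect and substrate wells lacking enzyme for full effect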
Scp-1 Tm shift = validation of human Scp-1 inhibitors by thermal shift binding; thermal shift relative to vanadate control, % at 40 µM; AID 540329; shares compounds with Scp1 inh; 1,500 tested, 25% active; Recombinant SCP1, Sypro Orange thermal shift Tm;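 active = substances whose mean melting-temperature shift, as a percentage of the reference inhibitor's shift, reaches about 5.3%, limit read from the data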;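 also: 0% = Tm of DMSO wells and 100% = Tm with sodium orthovanadate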
Starred values were filed as active, the others as inactive; / = no result shown.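 The calls were made as follows, unless noted: active = inhibition of at least 30% at 20 µM; inactive = the rest.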

SMILES	rCAG RNA binder	Scp1 inh	NadD inh	LMPTP block	STEP block	Scp-1 conf	MG interference	Scp-1 Tm shift
CCc1ccc([C@@H]2CC=C(C(=O)O)[C@H](c3ccc(Br)cc3)N2S(=O)(=O)c2ccc(C)cc2)cc1	6.0	-12.4	12.1	3.4	-2.8	/	/	/
CN=c1nc(-c2ccccc2)n(-c2ccccc2)s1	2.2	76.5*	2.3	-1.3	-1.2	28.7	-7.1	/
CCOc1ccc2nc(SCC(=O)Nc3ccc(S(=O)(=O)N4CCCC4)cc3)c(C)cc2c1	6.4	-0.8	16.5	0.1	1.9	/	/	/
CCn1c(SCC(=O)OC)nc2sc3c(c2c1=O)CCC3	-0.7	57.4*	-2.0	6.5	6.6	63.9*	-10.7	-1.2
Nc1nnc(SCC(=O)c2ccccc2)s1	4.0	13.8	6.7	-0.5	5.1	/	/	/
COC(=O)c1ccc(Cn2c(O)c(N=NC(N)=S)c3ccccc32)o1	10.9	60.0*	11.2	3.4	2.3	-11.8	-20.5	/
COC(=O)[C@]1(CNC(=O)C(F)(F)F)CC(=O)N(C)[C@@H]1c1ccccc1	0.7	/	/	/	/	/	/	/
CN(CCO)c1ccc2c(c1)Oc1ccccc1CN(Cc1cn(Cc3ccccc3C(F)(F)F)nn1)S2(=O)=O	5.7	/	/	/	/	/	/	/
COc1ccccc1NCCC(=O)OCC(=O)NCc1ccco1	15.8	74.9*	8.0	22.1	4.5	63.9*	-8.7	-1.2
Cc1ccc(S(=O)(=O)N2CCN(C(=O)COC(=O)CCOc3ccccc3C)CC2)c(C)c1	-2.8	66.0*	6.9	0.2	0.3	85.9*	-17.0	-19.6
COc1ccccc1N(CC(=O)NCc1ccco1)S(=O)(=O)c1ccc(C)cc1	9.8	87.1*	-2.7	9.0	61.0*	73.0*	-5.4	3.6
CCN(CC)C(=O)CC[C@H]1CC[C@]2(CCCN(S(=O)(=O)C3CCCCC3)C2)O1	-1.9	/	/	/	/	/	/	/
Cc1cc(C)c(NC(=S)N(CCc2ccncc2)C(C)C)c(C)c1	-5.4	61.0*	-5.5	-3.9	17.2	-18.8	-16.7	/
O=C(OCc1cn(Cc2ccc(F)cc2)nn1)N1CCCC1	0.6	/	/	/	/	/	/	/
NS(=O)(=O)c1ccc(NC(=S)Nc2ccc(F)c(F)c2)cc1	0.4	59.5*	-1.5	-1.4	-2.6	-2.2	-10.9	/
CCCCOCCCNC(=O)C[C@H]1C[C@@]2(C(=O)OC)C(=C[C@H](C(C)C)O[C@@H]2C2CC2)N(Cc2ccc3c(c2)OCO3)C1=O	-1.0	/	/	/	/	/	/	/
C/C(N)=C(/C#N)C(=O)CSc1nnc(Nc2cccc(C)c2)s1	5.7	64.0*	1.4	8.1	2.6	74.3*	-4.6	-1.9
O=C(O)c1cccc(-n2cccc2/C=C2/NC(=O)N(Cc3ccccc3F)C2=O)c1	7.1	51.8*	5.5	5.5	7.2	75.2*	1.2	0.2
CS(=O)(=O)C1=NN2C(=N)/C(=C\c3ccc(OC(=O)c4ccco4)cc3)C(=O)N=C2S1	31.0	34.1	3.9	2.1	4.0	/	/	/
O=c1c(O)c(-c2ccc(O)cc2)oc2cc(O)cc(O)c12	14.9	52.8*	-3.3	0.8	-6.6	53.8*	-4.3	9.2*
O=C1CCCN1CC(O)CS(=O)(=O)Cc1ccc(Cl)cc1 (stereo not drawn)	-1.9	-7.0	-8.8	-1.7	-1.1	0.1	-3.0	/
N#Cc1c(NC(=O)/C=C/C(=O)O)sc2c1CCN(Cc1ccccc1)C2	13.1	67.5*	14.4	47.4*	2.0	/	/	/
CCOc1ccc(C(=O)CCCC(=O)c2ccc(OCC)cc2)cc1	-3.5	77.3*	0.3	25.6	7.9	3.6	-0.2	/
CCC(=O)c1ccc(OCC(=O)Nc2cc(S(=O)(=O)N3CCCCC3)ccc2N2CCN(CC)CC2)cc1	-4.0	106.4*	-2.4	-1.8	-0.5	-17.5	-14.2	/
O=c1c2c(nc3cc(-c4ccccc4Cl)[nH]n13)CCS2	33.0	64.3*	9.9	33.3	4.7	11.8	-8.7	/
SMILES	rCAG RNA binder	Scp1 inh	NadD inh	LMPTP block	STEP block	Scp-1 conf	MG interference	Scp-1 Tm shift
CC(C)(C)n1nc(C2CC2)cc1NC(=O)Nc1ccccc1	1.0	/	/	/	/	/	/	/
COC(=O)[C@]12C[C@H](CC(=O)N3CCSCC3)C(=O)N(Cc3ccc(Cl)cc3Cl)C1=C[C@H](C1CCCC1)O[C@@H]2C	6.1	/	/	/	/	/	/	/
C/C(=N\Nc1ccc(Cl)c(C(=O)O)c1)c1ccc[nH]1	33.1	72.7*	4.2	-0.2	3.5	58.5*	-13.4	17.0*
COc1cccc(C(=O)NCCN2C(=O)C3C4C=CC(C4)C3C2=O)c1 (stereo not drawn)	1.1	/	/	/	/	/	/	/
Cc1ccc(OCC(=O)Nc2cc(C(=O)O)cc(C(=O)O)c2)cc1C	6.6	0.7	5.6	-1.8	-1.9	/	/	/
C[C@H](CO)N1C[C@H](C)[C@@H](CN(C)Cc2ccc(C(=O)O)cc2)Oc2c(NC(=O)c3ccncc3)cccc2C1=O	6.4	54.4*	-4.6	-1.3	0.4	11.5	-10.7	/
COc1ccc(C(=O)CC(=O)c2ccc(F)cc2)cc1	3.0	-18.7	-0.9	0.8	1.8	/	/	/
Nn1c(SCC(=O)N2CCOCC2)nnc1-c1n[nH]c2c1CCC2	0.6	/	/	/	/	/	/	/
CCc1nc2oc3ccccc3c(=O)c2c(=O)n1Cc1ccccc1	-2.4	-1.1	-2.8	-1.6	0.4	/	/	/
N=C1/C(=C\c2ccc(OC(=O)c3ccco3)cc2)C(=O)N=C2SC=NN12	8.7	45.0	7.7	0.3	1.8	/	/	/
O=C(COC(=O)c1cc2c(s1)CCC2)Nc1ccc(F)cc1	21.4	67.7*	0.9	12.0	4.5	74.2*	-9.3	2.6
CCCCC1=CC2=C(c3ccco3)C(=O)C(C)(OC(=O)c3ccc(OC)cc3)C(=O)C2=CN1Cc1ccc2c(c1)OCO2 (stereo not drawn)	/	62.7*	28.4	22.6	0.6	5.4	0.3	/
CC(=O)Nc1ccc(C(=O)Nc2ccc(S(=O)(=O)Nc3nccc(C)n3)cc2)cc1	3.6	-3.7	0.8	-1.6	-1.0	/	/	/
Cc1ccccc1NC(=O)CN1C(=O)S/C(=C\c2cccn2-c2cccc(C(=O)O)c2)C1=O	6.9	84.2*	15.4	4.9	22.9	74.2*	-11.4	17.3*
Cc1cccc2cc(C3CC(c4cccs4)=NN3C(=O)CCC(=O)O)c(Cl)nc12 (stereo not drawn)	5.2	24.2	2.8	0.5	0.9	/	/	/
COC(=O)[C@]12C[C@H](CC(=O)NCC34CC5CC(CC(C5)C3)C4)C(=O)N(Cc3ccc4c(c3)OCO4)C1=C[C@H](C(C)C)O[C@@H]2C1CC1	6.0	/	/	/	/	/	/	/
CCNS(=O)(=O)c1ccc(NC(=O)Cc2ccc(F)cc2)cc1	-1.3	-10.5	-1.9	-1.4	7.3	/	/	/
CS(=O)(=O)c1ccc(-c2sc3ccccc3c2C(=O)N2CCN(c3ccc(F)cc3)CC2)cc1	-0.1	68.4*	9.8	6.4	-2.7	63.2*	-10.1	4.2
